Compound activity deposited in PubChem BioAssay by Broad Institute.
Sampled rows, rich in hits. Any-hit rate of the full collection: about 2.2%.
CDK5 p35 inh – CDK5/p35 (human) kinase inhibition | inhibition, % at 10 µM | Recombinant CDK5/p35, ADP-Glo luminescence, 60 min | 330,000 compounds, 0.01% hits | AID 488839;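 active means highest replicate inhibition of at least 50% and at least 75% of replicates reaching 50%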
dFosB act – enhances mouse delta FosB homodimer DNA binding | 340,000 compounds, 0.99% hits | P13346 | purified delta FosB, TAMRA-CDK5 oligo fluorescence polarization; percent of positive-control signal above neutral wells | activation, % at 25 µM;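 active means mean activation above about 17%, with every replicate also reaching it, limit read from the data, passing the limit was not always enough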
Target sequence (P13346 whole entry, looked up): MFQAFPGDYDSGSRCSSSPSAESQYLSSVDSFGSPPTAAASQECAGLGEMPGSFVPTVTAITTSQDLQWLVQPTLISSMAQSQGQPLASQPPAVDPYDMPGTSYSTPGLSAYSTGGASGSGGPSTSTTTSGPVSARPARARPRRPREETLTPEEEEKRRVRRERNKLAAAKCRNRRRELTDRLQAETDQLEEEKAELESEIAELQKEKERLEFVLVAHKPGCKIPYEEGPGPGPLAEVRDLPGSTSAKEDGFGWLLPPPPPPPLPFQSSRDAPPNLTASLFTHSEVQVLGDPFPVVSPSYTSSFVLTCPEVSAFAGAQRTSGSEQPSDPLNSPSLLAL
CAL PDZ FP-1 – blocks peptide binding to the human CAL PDZ domain; Q9HD26; purified CAL PDZ, TMR-peptide fluorescence polarization, 1 h; inhibition, % at 24.9 µM; 300,000 compounds, 0.92% hits;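 active means mean inhibition of at least 30% with at least half of replicates also reaching 30%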
CAL PDZ FP-2 – blocks peptide binding to human CAL PDZ domain. AID 504414. inhibition, % at 20 µM. purified CAL PDZ, TMR-peptide fluorescence polarization, 1 h. 330,000 compounds, 0.02% hits. Q9HD26;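 active means highest replicate inhibition of at least 40%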
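System: tagged CAL PDZ domain. Schedule: 1 h room-temperature incubation prior to read. Signal: fluorescence polarization (mP). Measure: percent inhibition from loss of millipolarization.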
Rtt109 HAT inh – blocks Candida albicans Rtt109/Vps75 acetyltransferase activity; AID 540336; 330,000 compounds, 0.16% hits; purified Rtt109/Vps75, ThioGlo CoA-SH fluorescence, 4 h; inhibition, % at 34.9 µM;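 active means inhibition of at least 50% in every replicate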
Dyrk1A ADPGlo – Dyrk1A (rat) kinase inhibition | 310,000 compounds, 0.43% hits | ADP-Glo luminescence, NFATc1 peptide | inhibition, % at 12.5 µM | AID 504441 | Q63470; in the data active means inhibition above about 50%
Of the large screens only hits and unclear results are named; the others gave an inactive call.

NS(=O)(=O)c1ccc(NC(=O)CSc2nc3ccccc3[nH]2)cc1	none
CCc1ccc(CNC(=O)c2ccc(NC(=O)C3=CSCCO3)cc2)cc1	dFosB act 23
O=c1cc(CN2CCN(C/C=C/c3ccccc3)CC2)c2cc(O)c(-c3ccccc3)cc2o1	dFosB act 65
Cc1cc(C)c(NC(=O)Cn2nnc(C(=O)Nc3ccc(F)cc3F)c2N)c(C)c1	dFosB act 25
CCC(=O)Nc1ccc(NC(=O)CSc2nnc(-c3ccco3)n2CC)cc1	none (no result: CAL PDZ FP-1)
C[C@]12c3[nH]c4cc(-c5ccco5)ccc4c3CCN1C(=O)[C@@H](CC(=O)NCCN1CCOCC1)C[C@@H]2C(=O)N1CCCCC1	CAL PDZ FP-1 48.1
O=S(=O)(c1cc(F)ccc1F)N1CCN2CCCC2C1 (stereo not given)	none (no result: CAL PDZ FP-1)
Cc1ccc(OCC(=O)NC2CCS(=O)(=O)C2)c(C)c1 (stereo not given)	none
CN(C)c1ccc(NC(=O)/C=C/c2ccccc2Cl)cc1	Rtt109 HAT inh 56
CCOc1ccc(C2c3c(oc4cc(C)c(C)cc4c3=O)C(=O)N2CCCN(C)C)cc1OC (stereo not given)	dFosB act 29
Fc1cc(F)c2nc(N3CCCC3)sc2c1	none (no result: Dyrk1A ADPGlo)
CCCn1nnnc1NCc1cccc(Cl)c1	CAL PDZ FP-1 80
CN(CC(=O)Nc1ccc(F)c(F)c1F)C(=O)C1=NN(c2ccccc2)C(=O)CC1	CAL PDZ FP-1 31.5 (no result: Dyrk1A ADPGlo)
O=C(COc1ccc(Cl)cc1)Nc1cc(NC(=O)COc2ccc(Cl)cc2)cc(C(=O)O)c1	CAL PDZ FP-1 86 (no result: CAL PDZ FP-2)
Cc1ccc(OCC(=O)Nc2ccc3c(c2)C(=O)NC3=O)c(C)c1	none
O=C(NCC(=O)N1CCN(Cc2ccccc2)CC1)c1ccc(Br)cc1	CAL PDZ FP-1 40.9
CCc1ccccc1NC(=O)CC1SCCNC1=O (stereo not given)	CAL PDZ FP-1 32.0
O=[N+]([O-])c1ccc(N=Nc2ccc(O)c3ccccc23)cc1	none
CCOC(=O)N1CCN(C(=O)COc2cccc3c2CCN(Cc2ccccc2F)C3=O)CC1	none
O=C(CNC(=O)c1ccc(Br)o1)NC12CC3CC(CC(C3)C1)C2	Rtt109 HAT inh 58
CC1N(C)c2cc(NC(=O)c3ccco3)ccc2C1(C)C (stereo not given)	dFosB act 145
Cc1cccc(NC(=O)CCS(=O)(=O)c2ccccc2)c1	CAL PDZ FP-1 62 (no result: Rtt109 HAT inh)
Cc1ccc2[nH]c(=O)c(COC(=O)C3CCCCC3)cc2c1	CAL PDZ FP-1 active
C=CCN(C(=O)c1csnn1)C(C(=O)NCc1ccccc1)c1c(F)cccc1Cl (stereo not given)	CAL PDZ FP-1 41.3
CCn1cc(/C=N\NC(=O)c2csc3ccccc23)c(C)n1	CAL PDZ FP-1 32 (no result: CAL PDZ FP-2)
COc1ccc(CCC(=O)NNC(=O)c2ccccn2)cc1OC	CAL PDZ FP-1 98
Cc1ccc2nc(-c3ccccc3)oc(=O)c2c1	none
CCn1cc(CCCC(=O)NCc2cccc(OC)c2)c2ccccc21	none
CCOC(=O)C[C@H]1c2cc(F)ccc2S(=O)(=O)N1C(C)C	none
NC(=S)NNC(=O)c1ccccc1Cl	CAL PDZ FP-1 34.5
O=C(COc1ccc(-c2nnco2)cc1)N1CCN(S(=O)(=O)c2ccc3ccccc3c2)CC1	dFosB act inconclusive, CAL PDZ FP-1 42.3
COCc1nnc(NS(=O)(=O)c2c(C)cc(C)cc2C)s1	CAL PDZ FP-1 35 (no result: CAL PDZ FP-2)
CCCCC(=O)Nc1ccc2c(c1)oc1ccccc12	CAL PDZ FP-1 55.6
Cc1ccc(OCC(=O)N2CCN(C(=O)c3cccs3)CC2)cc1	CAL PDZ FP-1 45.7 (no result: CAL PDZ FP-2)
O=C1N(Cc2cccnc2)C[C@@H]2C[C@@H](c3ccc4nsnc4c3)N3CCC[C@@]123	none
O=C(Nc1ccc(Nc2ccccc2)cc1)c1cccc(F)c1	none
O=C(COc1ccc(F)cc1Cl)Nc1cccc(S(=O)(=O)N2CCCCCC2)c1	none
CC[n+]1c(C)sc2cc(OC)ccc21	none
CCOC(=O)C1(CCc2ccccc2)CCN(C(=O)c2cc(C)nc(C)n2)CC1	none
O=C(Nc1ccc(C(=O)NCc2ccc(F)cc2)cc1)C1=CSCCO1	none
